Experimental findings from ChEMBL document CHEMBL4257594 (J Med Chem, 2018) are described below.

Calls of active or inactive are those of the source. No cut-off for these calls is given here.

The IC50 is the point on the concentration scale where inhibition reaches its midpoint. Low readings indicate greater potency, high ones weaker potency. As a reminder, the inhibition is the drop in the measured response relative to a control, in per cent.

For series [1], the system named is HUVEC. Description: Anti-angiogenic activity against HUVEC after 24 hrs by scintillation counting based [3H]-thymidine incorporation assay. The class given is functional, cell-based. As to conditions: Homo sapiens. An outline of the steps: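 HUVEC seeded at 2000 cells/well and left to settle overnight, then drug added in triplicate for 24 h. Mean ± SD of three independent experiments run in triplicate.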
Background: Dividing cells build labelled thymidine or BrdU into new DNA.

In series [2] the target is CYP3A4 (Homo sapiens, UniProt P08684). Description: (§1) Inhibition of human liver microsome CYP3A4 at 1 uM expressed in baculosomes using fluorogenic-DBOMF as substrate preincubated for 10 mins followed by substrate addition and measured after 60 mins by fluorescence based assay. The class given is ADME, microsomes. Conditions: recombinant CYP3A4 expressed in baculosomes, probe DBOMF (fluorogenic). An outline of the steps: (§2)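 CYP3A4 baculosomes preincubated with drug at 1 µM for 10 min at 37 °C before Vivid green substrate added. Fluorescence (ex/em 485/520) read 60 min after substrate addition. Percent inhibition set against 10 μM ketoconazole as the 100% control; mean ± SD of three independent experiments run in triplicate.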

For series [3], the target named is Cytochrome P450 3A4 (Homo sapiens, UniProt P08684). Described as §1. The class given is ADME, microsomes. Conditions: microsomes, 1 h, 1 µM. An outline of the steps: as §2
Series [4] addresses T1, NPC intracellular cholesterol transporter 1 (Homo sapiens) (UniProt O15118).
T1 sequence (whole entry): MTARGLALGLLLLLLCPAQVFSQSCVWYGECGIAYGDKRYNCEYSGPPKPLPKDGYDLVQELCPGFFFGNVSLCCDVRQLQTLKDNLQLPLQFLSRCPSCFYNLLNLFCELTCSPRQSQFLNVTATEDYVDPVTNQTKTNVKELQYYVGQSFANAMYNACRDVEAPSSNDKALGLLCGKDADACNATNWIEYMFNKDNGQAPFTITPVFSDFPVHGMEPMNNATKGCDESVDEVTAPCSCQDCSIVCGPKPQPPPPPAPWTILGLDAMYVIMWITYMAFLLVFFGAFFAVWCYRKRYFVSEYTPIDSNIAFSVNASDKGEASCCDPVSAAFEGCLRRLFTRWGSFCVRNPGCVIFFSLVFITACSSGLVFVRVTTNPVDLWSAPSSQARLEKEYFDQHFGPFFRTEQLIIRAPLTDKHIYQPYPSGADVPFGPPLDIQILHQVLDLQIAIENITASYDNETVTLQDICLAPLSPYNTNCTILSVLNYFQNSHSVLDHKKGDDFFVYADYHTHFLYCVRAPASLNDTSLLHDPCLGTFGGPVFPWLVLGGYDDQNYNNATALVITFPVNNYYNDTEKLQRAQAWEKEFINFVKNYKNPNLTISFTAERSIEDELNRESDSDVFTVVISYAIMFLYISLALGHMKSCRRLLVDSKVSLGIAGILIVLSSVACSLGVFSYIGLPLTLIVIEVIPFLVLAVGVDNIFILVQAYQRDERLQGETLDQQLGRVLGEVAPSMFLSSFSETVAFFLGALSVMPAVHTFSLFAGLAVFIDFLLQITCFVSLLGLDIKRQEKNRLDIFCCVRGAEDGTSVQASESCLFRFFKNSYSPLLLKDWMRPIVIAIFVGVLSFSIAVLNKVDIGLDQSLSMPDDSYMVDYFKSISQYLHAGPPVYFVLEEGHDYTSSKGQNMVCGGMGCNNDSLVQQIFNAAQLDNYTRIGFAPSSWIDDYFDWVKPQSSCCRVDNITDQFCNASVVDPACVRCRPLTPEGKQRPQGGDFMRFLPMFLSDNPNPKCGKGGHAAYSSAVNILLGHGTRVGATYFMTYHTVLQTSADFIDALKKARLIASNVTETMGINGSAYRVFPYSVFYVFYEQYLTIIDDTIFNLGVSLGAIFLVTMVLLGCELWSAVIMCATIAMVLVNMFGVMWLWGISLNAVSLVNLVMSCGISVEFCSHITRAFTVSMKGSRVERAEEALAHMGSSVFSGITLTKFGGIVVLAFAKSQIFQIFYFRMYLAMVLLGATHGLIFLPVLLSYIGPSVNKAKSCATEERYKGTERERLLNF
Put plainly: Binding affinity to NPC1 in HUVEC assessed as increase in cholesterol accumulation in late endosome/lysosome at 0.2 uM after 14 hrs by filipin staining-based confocal microscopy. The class given is cell-based. The method, boiled down: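 Methods give HUVEC (2,000) on chamber slides, settled overnight, then 0.1 µM drug or DMSO for 14 h; legend gives 0.2 μM for 24 h. Cells fixed in 4% paraformaldehyde for 15 min, then stained with 50 µg/ml filipin for 1 h in the dark. Imaged by confocal microscopy at 360/460 nm.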

In series [5] the test system is HUVEC. Description: Antiangiogenic activity in HUVEC assessed as inhibition of tube formation at 5 uM after 24 hrs by matrigel assay relative to control. The class given is functional. As to conditions: Homo sapiens. An outline of the steps: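 HUVEC (70,000 per well) plated on Matrigel-coated wells in medium containing drug or DMSO. After 24 h, stained with 2 μM calcein AM for 15 min, medium replaced, and tube networks imaged by fluorescence microscopy. Total tube length quantified from the images and compared with DMSO.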

For series [6], the target named is Non-selective voltage-gated ion channel VDAC1 (Homo sapiens) (UniProt P21796). Description: Binding affinity to VDAC1 (unknown origin) at 10 uM using itraconazole as probe by photoaffinity probe competitor assay.
Sequence of Non-selective voltage-gated ion channel VDAC1 (Homo sapiens) (P21796 whole entry): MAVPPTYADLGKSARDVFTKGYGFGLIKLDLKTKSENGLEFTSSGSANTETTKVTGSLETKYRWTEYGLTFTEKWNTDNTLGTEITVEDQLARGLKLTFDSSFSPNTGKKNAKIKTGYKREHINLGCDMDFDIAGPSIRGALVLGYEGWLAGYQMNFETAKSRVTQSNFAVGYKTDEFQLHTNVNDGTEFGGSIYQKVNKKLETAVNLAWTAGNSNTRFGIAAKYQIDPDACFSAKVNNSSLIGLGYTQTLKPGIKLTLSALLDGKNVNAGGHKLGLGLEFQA

Sequence of CYP3A4 (P08684 whole entry): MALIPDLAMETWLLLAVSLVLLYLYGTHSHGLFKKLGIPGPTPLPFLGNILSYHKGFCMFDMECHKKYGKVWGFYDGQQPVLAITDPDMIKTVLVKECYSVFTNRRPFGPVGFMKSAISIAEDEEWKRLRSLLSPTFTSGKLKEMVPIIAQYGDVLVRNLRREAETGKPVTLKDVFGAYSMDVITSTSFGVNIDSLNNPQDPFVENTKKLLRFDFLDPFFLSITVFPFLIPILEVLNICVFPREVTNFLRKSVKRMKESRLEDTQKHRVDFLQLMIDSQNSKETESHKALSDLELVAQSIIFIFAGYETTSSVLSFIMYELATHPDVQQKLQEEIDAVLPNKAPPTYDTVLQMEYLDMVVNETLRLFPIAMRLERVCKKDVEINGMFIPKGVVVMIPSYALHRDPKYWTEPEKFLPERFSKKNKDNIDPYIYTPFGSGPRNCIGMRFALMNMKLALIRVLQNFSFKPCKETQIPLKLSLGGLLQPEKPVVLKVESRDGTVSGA
Sequence of Cytochrome P450 3A4 (P08684 whole entry): as above

Consider `CCC(C)n1ncn(-c2ccc(N3CCN(c4ccc(OC[C@@H]5CO[C@@](Cn6nc(C)nc6C)(c6ccc(Cl)cc6Cl)O5)cc4)CC3)cc2)c1=O` (stereo partly specified), for which, in series [1], the IC50 is 221 nM. Besides, in series [2], the inhibition at 1 h, 1 µM turned out to be 27%.

With `CCC(C)n1ncn(-c2ccc(N3CCN(c4ccc(OC[C@@H]5CO[C@@](CC)(c6ccc(Cl)cc6Cl)O5)cc4)CC3)cc2)c1=O` (stereo partly specified), half-maximal inhibition in series [1] (IC50) was put at 353 nM. For the same molecule, the “inhibition (INH)” value in series [3] was “Not Active”.

In the case of `CCC(C)n1ncn(-c2ccc(N3CCN(c4ccc(OC[C@@H]5CO[C@@](Cn6nnnc6-c6ccccc6)(c6ccc(Cl)cc6Cl)O5)cc4)CC3)cc2)c1=O` (stereo partly specified), inhibition in series [1] was half-maximal at 119 nM (IC50). The inhibition at 1 h, 1 µM in series [2] amounted to 18%.

`CCC(C)n1ncn(-c2ccc(N3CCN(c4ccc(OC[C@@H]5CO[C@@](Cc6ccccc6)(c6ccc(Cl)cc6Cl)O5)cc4)CC3)cc2)c1=O` (stereo partly specified) displayed a half-maximal inhibitory concentration (IC50) in series [1] of 513 nM. In addition, the “inhibition (INH)” value in series [3] is “Not Active”.

The molecule `CCC(C)n1ncn(-c2ccc(N3CCN(c4ccc(OC[C@@H]5CO[C@@](Cn6cc(C)nc6C)(c6ccc(Cl)cc6Cl)O5)cc4)CC3)cc2)c1=O` (stereo partly specified) gave an IC50 in series [1] of 492 nM. The inhibition at 1 h, 1 µM in series [2] worked out at 38%.

As to `CCC(C)n1ncn(-c2ccc(N3CCN(c4ccc(OC[C@@H]5CO[C@@](Cn6cnc(C)n6)(c6ccc(Cl)cc6Cl)O5)cc4)CC3)cc2)c1=O` (stereo partly specified), in series [1], the IC50 is 272 nM. Besides, the inhibition at 1 h, 1 µM in series [2] is 30%.

Consider `CCC(C)n1ncn(-c2ccc(N3CCN(c4ccc(OCC5COC(Cn6cncn6)(c6ccc(Cl)cc6Cl)O5)cc4)CC3)cc2)c1=O` (stereo unspecified) [ITRACONAZOLE], for which the outcome in series [4] was Active. The inhibition at 1 h, 1 µM in series [2] amounted to 84%. The inhibition at 5 µM in series [5] turned out to be 45%.

In the case of `CCC(C)n1ncn(-c2ccc(N3CCN(c4ccc(OC[C@@H]5CO[C@@](Cn6cnc(C)c6)(c6ccc(Cl)cc6Cl)O5)cc4)CC3)cc2)c1=O` (stereo partly specified), the IC50 in series [1] came to 102 nM. Further, the inhibition at 1 h, 1 µM in series [2] amounted to 98%.

In series [1], `CCC(C)n1ncn(-c2ccc(N3CCN(c4ccc(OC[C@@H]5CO[C@@](Cn6cc(C(F)(F)F)nc6C)(c6ccc(Cl)cc6Cl)O5)cc4)CC3)cc2)c1=O` (stereo partly specified) displayed an IC50 of 441 nM. In addition, the “inhibition (INH)” value in series [3] was “Not Active”.

Consider `CCC(C)n1ncn(-c2ccc(N3CCN(c4ccc(OC[C@@H]5CO[C@@](Cn6ccnc6C(C)C)(c6ccc(Cl)cc6Cl)O5)cc4)CC3)cc2)c1=O` (stereo partly specified), for which half-maximal inhibition in series [1] (IC50) required 84 nM. Also, the result in series [4] was Active. Moreover, the inhibition at 1 h, 1 µM in series [2] was 6%.

The molecule `CCC(C)n1ncn(-c2ccc(N3CCN(c4ccc(OC[C@@H]5CO[C@@](CN6CCNCC6)(c6ccc(Cl)cc6Cl)O5)cc4)CC3)cc2)c1=O` (stereo partly specified) returned an IC50 in series [1] of 608 nM. Besides, the inhibition at 1 h, 1 µM in series [2] was 91%.

For `CCC(C)n1ncn(-c2ccc(N3CCN(c4ccc(OC[C@@H]5CO[C@@](Cn6ccnc6C)(c6ccc(Cl)cc6Cl)O5)cc4)CC3)cc2)c1=O` (stereo partly specified), the IC50 in series [1] was determined as 173 nM. The inhibition at 1 h, 1 µM in series [2] came to 71%.

Regarding `CCC(C)n1ncn(-c2ccc(N3CCN(c4ccc(OC[C@@H]5CO[C@@](Cn6ccnc6)(c6ccc(Cl)cc6Cl)O5)cc4)CC3)cc2)c1=O` (stereo partly specified), in series [1], the midpoint of inhibition, the IC50, lay at 85 nM. Besides, the inhibition at 1 h, 1 µM in series [2] was 99%.

Consider `CCC(C)n1ncn(-c2ccc(N3CCN(c4ccc(OC[C@@H]5COC(c6ccc(Cl)cc6Cl)O5)cc4)CC3)cc2)c1=O` (mixture of isomers), for which the IC50 in series [1] was determined as 328 nM. Moreover, the “inhibition (INH)” value in series [3] was “Not Active”.

As to `CCC(C)n1ncn(-c2ccc(N3CCN(c4ccc(OC[C@@H]5CO[C@@](Cn6c(C)cnc6C)(c6ccc(Cl)cc6Cl)O5)cc4)CC3)cc2)c1=O` (stereo partly specified), the midpoint of inhibition in series [1], the IC50, lay at 765 nM. Besides, the inhibition at 1 h, 1 µM in series [2] was 23%.

`CCC(C)n1ncn(-c2ccc(N3CCN(c4ccc(OC[C@@H]5CO[C@@](Cn6cccn6)(c6ccc(Cl)cc6Cl)O5)cc4)CC3)cc2)c1=O` (stereo partly specified) had an IC50 in series [1] of 307 nM. In series [3], the “inhibition (INH)” value is “Not Active”.

Molecule `CCC(C)n1ncn(-c2ccc(N3CCN(c4ccc(OC[C@@H]5CO[C@@](CN6CCOCC6)(c6ccc(Cl)cc6Cl)O5)cc4)CC3)cc2)c1=O` (stereo partly specified) showed a half-maximal inhibitory concentration (IC50) in series [1] of 1180 nM. Also, in series [2], the inhibition at 1 h, 1 µM stood at 16%.

`CCC(C)n1ncn(-c2ccc(N3CCN(c4ccc(OC[C@@H]5CO[C@@](Cn6nnnc6C)(c6ccc(Cl)cc6Cl)O5)cc4)CC3)cc2)c1=O` (stereo partly specified): the concentration for half-maximal inhibition (IC50) in series [1] was found to be 101 nM. Moreover, the inhibition at 1 h, 1 µM in series [2] was determined as 7%.

For `CCC(C)n1ncn(-c2ccc(N3CCN(c4ccc(OC[C@@H]5CO[C@@](Cn6ncnn6)(c6ccc(Cl)cc6Cl)O5)cc4)CC3)cc2)c1=O` (stereo partly specified), in series [1], it took 124 nM to reach half-maximal inhibition (IC50). Moreover, in series [2], the inhibition at 1 h, 1 µM was determined as 17%.

The molecule `CCC(C)n1ncn(-c2ccc(N3CCN(c4ccc(OC[C@@H]5CO[C@@](CBr)(c6ccc(Cl)cc6Cl)O5)cc4)CC3)cc2)c1=O` (stereo partly specified) showed a half-maximal inhibitory concentration (IC50) in series [1] of 569 nM. For the same molecule, the inhibition at 1 h, 1 µM in series [2] came out at 3%.

The molecule `CCC(C)n1ncn(-c2ccc(N3CCN(c4ccc(OC[C@@H]5CO[C@@](CN(C)C)(c6ccc(Cl)cc6Cl)O5)cc4)CC3)cc2)c1=O` (stereo partly specified) yielded an IC50 in series [1] of 1400 nM. Moreover, the “inhibition (INH)” value in series [3] was “Not Active”.

The molecule `CCc1nccn1C[C@@]1(c2ccc(Cl)cc2Cl)OC[C@@H](COc2ccc(N3CCN(c4ccc(-n5cnn(C(C)CC)c5=O)cc4)CC3)cc2)O1` (stereo partly specified) yielded an IC50 in series [1] of 224 nM. Also, the inhibition at 1 h, 1 µM in series [2] came to 7%.

For the molecule `CCC(C)n1ncn(-c2ccc(N3CCN(c4ccc(OC[C@@H]5CO[C@@](Cn6ccnc6-c6ccccc6)(c6ccc(Cl)cc6Cl)O5)cc4)CC3)cc2)c1=O` (stereo partly specified), the half-maximal inhibitory concentration (IC50) in series [1] was 136 nM. Also, the inhibition at 1 h, 1 µM in series [2] was 23%. Also, the result in series [6] was Active.

For the molecule `CCC(C)n1ncn(-c2ccc(N3CCN(c4ccc(OC[C@@H]5CO[C@@](Cn6cnc(C(F)(F)F)n6)(c6ccc(Cl)cc6Cl)O5)cc4)CC3)cc2)c1=O` (stereo partly specified), the half-inhibitory concentration (IC50) in series [1] came out at 270 nM. Besides, the result in series [4] was Active. For the same molecule, the “inhibition (INH)” value in series [3] was “Not Active”.

As to `CCC(C)n1ncn(-c2ccc(N3CCN(c4ccc(OC[C@@H]5CO[C@@](CN6CCN(C)CC6)(c6ccc(Cl)cc6Cl)O5)cc4)CC3)cc2)c1=O` (stereo partly specified), in series [1], the IC50 came to 396 nM. Moreover, the inhibition at 1 h, 1 µM in series [2] was 18%.

`CCC(C)n1ncn(-c2ccc(N3CCN(c4ccc(OC[C@@H]5CO[C@@](CC6CCCC6)(c6ccc(Cl)cc6Cl)O5)cc4)CC3)cc2)c1=O` (stereo partly specified) gave an IC50 in series [1] of 512 nM. Moreover, the “inhibition (INH)” value in series [3] is on record as “Not Active”.
